Data set [1] in a line: Lipophilicity (Rm) (liquid chromatography). Format: physicochemical. In a few lines:
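Rm is measured for drug cations at pH 2 by liquid-liquid chromatography on a cellulose support.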

The test system of the next data set is L1210. Description: In vitro test for 50% reduction of cell number (of control) after 70 hr incubation with cultures of murine L1210 leukemia cells. In kind it is functional. The conditions noted are these: Mus musculus, L1210, 70 h; read-out: ID50 (the source's name).
Data set [2] deals with P388. Description: In vivo inhibition of P388 in mice for optimal (highest nonacutely toxic) dose (OD). In kind it is functional, Mus musculus. Summed up: (§1)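 F1 (DBA/2J × C57BlJ) mice, 19-21 g, either sex, inoculated with 10^6 P388 leukemia cells on day 0. Drug given ip in 0.1 mL 30% aqueous ethanol on days 1, 5 and 9, as a solution or, at highest doses, as a sonicated suspension. Doses stepped down from a toxic level at 0.67-fold intervals. Groups of six mice; ILS relative to 20-30 controls. OD is the highest nonacutely toxic daily dose.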

Data set [3] concerns P388. Description: In vivo tumor cell selectivity (ILSmax values)for percentage increase in life span of treated animals over that of P388 tumor bearing untreated control animals. In kind it is functional, Mus musculus.
Data set [4] deals with P388. As to the kind of experiment: Dose of drug needed to provide a percentage increase in life span of tumor-bearing mice in vivo of […]% compared to untreated controls after inoculation of 10e6 P388 leukemia cells; h=ILS of >50% could not be obtained at any dose level. The following applies: Mus musculus. Format: functional, organism-based.
The nature of data set [5]: Binding affinity towards poly[d(A-T)] (fluorometric method). In kind it is ADME. Summed up: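 Log R for binding to poly[d(A-T)] measured fluorometrically, corrected for quenching.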
Data set [6] has as its system P388. As to the kind of experiment: Tumor cell selectivity (ILSmax values) was evaluated in vivo for the percentage increase in life span of treated animals over that of P388 tumor bearing untreated control animals; h=ILS of >50% could not be obtained at any dose level. The following applies: Mus musculus. Format: functional, organism-based. Summed up:
as §1

Data set [7] deals with P388. As to the kind of experiment: Tumor cell selectivity (ILSmax values) was evaluated in vivo for the percentage increase in life span of treated animals over that of P388 tumor bearing untreated control animals; h=ILS of >20% could not be obtained at any dose level. Format: functional, organism-based. The conditions noted are these: Mus musculus. Summed up:
as §1

Data set [8] concerns P388. As to the kind of experiment: In vivo dose of drug needed for a percentage increase of 50% in life span of tumor-bearing mice compared to untreated controls after inoculation of 10e6 P388 leukemia cells. In kind it is functional, Mus musculus.

For `COP(=O)(Nc1ccc(Nc2c3ccccc3nc3cc([N+](=O)[O-])ccc23)cc1)OC`, the Rm in [1] is on record as 0.14. In the data set on L1210, the IC50 amounted to 74 nM. This compound also showed an OD with P388 [2] of 8.9 mg/kg/day. The Activity in the data set on P388 [3] is on record as 22%. Also, the D50 entry in the data set with P388 [4] was “ILS not obtained”. Besides, the “Log K” value in data set [5] stood at 6.73.
In the case of `CS(=O)(=O)Nc1ccc(Nc2c3ccccc3nc3ccc(Cl)cc23)cc1`, the Activity entry in the data set on P388 [6] is “ILS not obtained”. This compound also had a Rm in data set [1] of 0.15. The IC50 in the data set on L1210 was found to be 3800 nM. The compound also had an OD in the data set on P388 [2] of 150 mg/kg/day. In the data set with P388 [4], the D50 result is listed as “ILS not obtained”. Besides, the “Log K” value in data set [5] was 5.62.
In [1], `CS(=O)(=O)Nc1ccc(Nc2c3ccccc3nc3cc(Br)ccc23)cc1` displayed a Rm of 0.16. Besides, the IC50 in the data set with L1210 is 16 nM. This compound also showed an OD in the data set on P388 [2] of 100 mg/kg/day. Besides, the Activity in the data set on P388 [3] worked out at 33%. Further, the D50 result in the data set with P388 [4] was “ILS not obtained”. Further, the “Log K” value in data set [5] turned out to be 6.93.
For the compound `CNC(=O)c1cccc2c(Nc3ccc(NS(C)(=O)=O)cc3)c3ccccc3nc12`, in [1], the Rm is reported as -0.1. Besides, in the data set with L1210, the IC50 amounted to 245 nM. Further, the OD with P388 [2] worked out at 150 mg/kg/day. Also, the Activity in the data set with P388 [3] was found to be 41%. In the data set with P388 [4], the D50 entry is recorded as “ILS not obtained”. Moreover, the “Log K” value in data set [5] came to 6.22.
As for `Cc1ccc2nc3ccccc3c(Nc3ccc(NS(C)(=O)=O)cc3)c2c1`, the Rm in data set [1] was found to be 0.14. For the same compound, the IC50 in the data set with L1210 is 680 nM. Moreover, the OD in the data set with P388 [2] came to 100 mg/kg/day. The Activity in the data set on P388 [3] is 39%. Moreover, the D50 result in the data set with P388 [4] is “ILS not obtained”. Besides, in data set [5], the “Log K” value was found to be 5.7.
In [1], `COc1cc(NS(C)(=O)=O)ccc1Nc1c2ccccc2nc2ccc(C)cc12` yielded a Rm of 0.4. For the same compound, in the data set with L1210, the IC50 amounted to 1400 nM. In addition, the OD with P388 [2] amounted to 69 mg/kg/day. For the same compound, the Activity in the data set with P388 [3] was found to be 34%. Also, in the data set on P388 [4], the D50 entry is on record as “ILS not obtained”. In addition, the “Log K” value in data set [5] is given as 5.35.
Regarding `COP(=O)(Nc1ccc(Nc2c3ccccc3nc3ccc(Cl)cc23)cc1)OC`, the Activity entry in the data set with P388 [6] was “ILS not obtained”. The compound further displayed a Rm in [1] of 0.37. Further, the IC50 in the data set with L1210 came out at 900 nM. In the data set on P388 [2], this compound gave an OD of 100 mg/kg/day. Also, the D50 result in the data set on P388 [4] is given as “ILS not obtained”. Further, in data set [5], the “Log K” value worked out at 6.17.
In data set [1], `COc1cc(NP(=O)(OC)OC)ccc1Nc1c2ccccc2nc2ccc(C)cc12` came in with a Rm of 0.55. Besides, the IC50 in the data set on L1210 was determined as 985 nM. Besides, in the data set on P388 [2], the OD turned out to be 30 mg/kg/day. The compound also returned an Activity in the data set on P388 [3] of 25%. In the data set with P388 [4], the D50 entry was “ILS not obtained”. Further, the “Log K” value in data set [5] turned out to be 5.28.
In turn, `COP(=O)(Nc1ccc(Nc2c3ccccc3nc3cc(S(C)(=O)=O)ccc23)cc1)OC` returned a Rm in data set [1] of -0.14. In addition, the IC50 in the data set on L1210 is over 1500 nM. The compound also came in with an OD in the data set on P388 [2] of 150 mg/kg/day. Moreover, the D50 entry in the data set with P388 [4] is recorded as “ILS not obtained”. For the same compound, in [5], the “Log K” value was found to be 5.63.
`COP(=O)(Nc1ccc(Nc2c3ccccc3nc3ccc(C)cc23)cc1)OC`: in [1], the Rm was 0.43. Also, in the data set with L1210, the IC50 was determined as 286 nM. The compound further displayed an OD with P388 [2] of 20 mg/kg/day. In the data set on P388 [3], this compound had an Activity of 36%. The D50 result in the data set on P388 [4] is “ILS not obtained”. In addition, in data set [5], the “Log K” value is recorded as 6.09.
`CS(=O)(=O)Nc1ccc(Nc2c3ccccc3nc3cc([N+](=O)[O-])ccc23)cc1` registered a Rm in [1] of -0.18. Moreover, the IC50 with L1210 was 90 nM. Moreover, the OD in the data set on P388 [2] was found to be 8.9 mg/kg/day. Moreover, in the data set with P388 [3], the Activity was 43%. Besides, in the data set on P388 [4], the D50 result is “ILS not obtained”. For the same compound, the “Log K” value in data set [5] is recorded as 6.51.
For the compound `COc1ccc2nc3ccccc3c(Nc3ccc(NP(=O)(OC)OC)cc3)c2c1`, the Rm in [1] is 0.29. Besides, in the data set on L1210, the IC50 came to 920 nM. The compound further came in with an OD in the data set with P388 [2] of 45 mg/kg/day. Besides, the Activity in the data set with P388 [3] is reported as 38%. In the data set with P388 [4], the D50 result was “ILS not obtained”. Further, the “Log K” value in data set [5] amounted to 6.25.
With `CS(=O)(=O)Nc1ccc(Nc2c3ccccc3nc3cc(S(C)(=O)=O)ccc23)cc1`, in the data set with P388 [6], the Activity entry is reported as “ILS not obtained”. In addition, the Rm in data set [1] is recorded as -0.2. In addition, in the data set with L1210, the IC50 was over 2200 nM. Further, the OD with P388 [2] was determined as 150 mg/kg/day. The D50 entry in the data set on P388 [4] was “ILS not obtained”. For the same compound, in data set [5], the “Log K” value is 5.3.
As to `COc1ccc2nc3ccccc3c(Nc3ccc(NS(C)(=O)=O)cc3)c2c1`, the Activity result in the data set on P388 [7] is listed as “ILS not obtained”. This compound displayed a Rm in data set [1] of -0.04. Besides, the IC50 with L1210 stood at 2500 nM. The compound also came in with an OD in the data set on P388 [2] of 150 mg/kg/day. The D50 result in the data set with P388 [4] is on record as “ILS not obtained”. Moreover, the “Log K” value in data set [5] is 6.
In data set [1], `COc1cc(NP(=O)(OC)OC)ccc1Nc1c2ccccc2nc2cc(Br)ccc12` displayed a Rm of 0.57. Further, in the data set on L1210, the IC50 was 5 nM. The OD in the data set on P388 [2] turned out to be 13.3 mg/kg/day. The compound also displayed an Activity with P388 [3] of 83%. The compound also returned a D50 in the data set on P388 [8] of 4 mg/kg/day. In addition, the “Log K” value in [5] was found to be 6.44.
In the case of `COc1cccc2c(Nc3ccc(NS(C)(=O)=O)cc3)c3ccccc3nc12`, in [1], the Rm came out at 0.01. Moreover, the IC50 in the data set on L1210 stood at 45 nM. In the data set with P388 [2], the OD is 150 mg/kg/day. In the data set on P388 [3], the Activity came out at 58%. The D50 with P388 [8] was found to be 125 mg/kg/day. Besides, the “Log K” value in data set [5] was determined as 6.24.
On to `COP(=O)(Nc1ccc(Nc2c3ccccc3nc3cc(Br)ccc23)cc1)OC`, for which the Rm in data set [1] was determined as 0.47. For the same compound, in the data set with L1210, the IC50 was determined as 15 nM. Besides, in the data set with P388 [2], the OD is 65 mg/kg/day. In the data set on P388 [3], the Activity stood at 110%. In the data set with P388 [8], this compound displayed a D50 of 20 mg/kg/day. In addition, the “Log K” value in data set [5] is 6.56.
In [1], `COc1cc(NP(=O)(OC)OC)ccc1Nc1c2ccccc2nc2ccccc12` displayed a Rm of 0.47. The IC50 in the data set with L1210 amounted to 70 nM. Moreover, the OD with P388 [2] came to 8.9 mg/kg/day. The same compound showed an Activity in the data set on P388 [3] of 67%. In the data set with P388 [8], the D50 was determined as 3.5 mg/kg/day. Further, the “Log K” value in data set [5] worked out at 5.64.

These data come from ChEMBL document CHEMBL1122747, “Potential antitumor agents. 42. Structure-activity relationships for acridine-substituted dimethyl phosphoramidate derivatives of 9-anilinoacridine” (J Med Chem, 1984).
